Results on 15 compounds are retold here after ChEMBL document CHEMBL1142832, “Potent 4-aminopiperidine based antimalarial agents” (Bioorg Med Chem Lett, 2005).

For orientation: IC50 means the midpoint of a concentration-inhibition curve. A high value points to lower potency.

Assay [1] deals with Plasmodium falciparum. Kind of assay: Inhibitory concentration against chloroquine-sensitive Plasmodium falciparum. It counts as functional, organism-based.
In assay [2] the test system is HFF. Kind of assay: Cytotoxicity of compound was determined in human foreskin fibroblast assay. It counts as functional. The essentials: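 Human foreskin fibroblasts were assayed in quadruplicate, and the average toxicity value is reported in nM.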
In assay [3] the test system is Plasmodium falciparum. Kind of assay: Inhibition against multidrug-resistant Plasmodium falciparum infected erythrocytes. The format is functional, organism-based. The essentials:
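Multidrug-resistant P. falciparum Dd2 was grown in human red blood cells and assayed at the late ring stage. Parasite growth was read as [3H]-hypoxanthine incorporation. Each compound was run in duplicate, and the mean IC50 (nM) is reported.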

Assay [4] is filed under the species Mus musculus. In words: Percent remaining of compound was determined in mouse S9 liver microsomes at 1 hr. Conditions: Liver S9 fraction.
The species named for assay [5] is Homo sapiens. Kind of assay: Percent remaining of compound was determined in human S9 liver microsomes at 1 hr. The note with it: Liver S9 fraction. (Liver microsomes are vesicles of endoplasmic reticulum, rich in cytochrome P450 enzymes.)

Consider `CCN(CC)CCCNC1CCN(CC(c2ccccc2)c2ccccc2)CC1`, for which the IC50 in assay [1] amounted to 30 nM; in assay [3], 900 nM. The same compound had a Cytotoxicity in assay [2] of 9900 nM.
Consider `CCN(CC)CCCNC1CCN(CCC2CCCCC2)CC1`, for which the Cytotoxicity in assay [2] is 2900 nM. 920 nM corresponded to half-maximal inhibition in assay [3] (IC50).
In the same order, the values of `CCN(CC)CCCNC1CCN(CCc2ccc(-c3ccccc3)cc2)CC1` are 1200 nM and 400 nM.
Take `c1ccc(C(CN2CCC(NCCCN3CCCCC3)CC2)c2ccccc2)cc1`: the Cytotoxicity in assay [2] is recorded as 1200 nM. Also, the half-maximal inhibitory concentration (IC50) in assay [3] was 200 nM.
On to `CCN(CC)CCCNC1CCN(CCc2ccc(Cl)cc2)CC1`, for which the Cytotoxicity in assay [2] was determined as 2700 nM. For the same compound, the IC50 in assay [3] was 850 nM.
Taken in the same sequence, the figures for `CCNCCCNC1CCN(CC(c2ccccc2)c2ccccc2)CC1` were 2600 nM and 2500 nM.
Taken in the same sequence, the figures for `CCN(CCCNC1CCN(CC(c2ccccc2)c2ccccc2)CC1)CC(c1ccccc1)c1ccccc1` were 9900 nM and 900 nM.
In the same order, the values of `CN(C)CCCNC1CCN(CC(c2ccccc2)c2ccccc2)CC1` are 1300 nM and 300 nM.
In assay [2], `CCN(CCCNC1CCN(CC(c2ccccc2)c2ccccc2)CC1)CC1CCCCC1` displayed a Cytotoxicity of 2200 nM. The half-inhibitory concentration (IC50) in assay [3] amounted to 200 nM.
In turn, `CCN(CCCNC1CCN(CC(c2ccccc2)c2ccccc2)CC1)CCc1ccc(Cl)cc1` gave a Cytotoxicity in assay [2] of 2000 nM. The compound further showed an IC50 in assay [3] of 200 nM.
Turning to `CCN(CCCNC1CCN(CC(c2ccccc2)c2ccccc2)CC1)CCC1CCCCC1`, in assay [2], the Cytotoxicity amounted to 2100 nM. Also, the half-inhibitory concentration (IC50) in assay [3] was found to be 250 nM.
In assay [2], `CCN(CC)CCCNC1CCN(CC2CCCCC2)CC1` gave a Cytotoxicity of 6000 nM. In assay [3], this compound displayed an IC50 of 4300 nM.
The compound `c1ccc(C(CN2CCC(NCCCN3CCCC3)CC2)c2ccccc2)cc1` came in with a Cytotoxicity in assay [2] of 2500 nM. In assay [3], this compound came in with a 50% inhibitory concentration (IC50) of 200 nM.
In the case of `c1ccc(Oc2ccc(CNCCCNC3CCN(CC4CCCCC4)CC3)cc2)cc1`, the IC50 in assay [1] was 30 nM.
`CCN(CCCNC1CCN(CC(c2ccccc2)c2ccccc2)CC1)CCc1ccc(-c2ccccc2)cc1`: in assay [2], the Cytotoxicity was determined as 7600 nM. This compound also showed an IC50 in assay [3] of 75 nM. For the same compound, the level, % of control in assay [4] was found to be 113%; in assay [5] it was 45%.
